What was measured:
[1] = biological target: T1, Inhibitor of nuclear factor kappa-B kinase subunit epsilon (Homo sapiens, UniProt Q14164); assay: Inhibition of full length recombinant human IKKepsilon using casein as substrate incubated for 40 mins in presence of [gamma-33P-ATP] by radiometric scintillation assay
T1 sequence (Q14164 whole entry): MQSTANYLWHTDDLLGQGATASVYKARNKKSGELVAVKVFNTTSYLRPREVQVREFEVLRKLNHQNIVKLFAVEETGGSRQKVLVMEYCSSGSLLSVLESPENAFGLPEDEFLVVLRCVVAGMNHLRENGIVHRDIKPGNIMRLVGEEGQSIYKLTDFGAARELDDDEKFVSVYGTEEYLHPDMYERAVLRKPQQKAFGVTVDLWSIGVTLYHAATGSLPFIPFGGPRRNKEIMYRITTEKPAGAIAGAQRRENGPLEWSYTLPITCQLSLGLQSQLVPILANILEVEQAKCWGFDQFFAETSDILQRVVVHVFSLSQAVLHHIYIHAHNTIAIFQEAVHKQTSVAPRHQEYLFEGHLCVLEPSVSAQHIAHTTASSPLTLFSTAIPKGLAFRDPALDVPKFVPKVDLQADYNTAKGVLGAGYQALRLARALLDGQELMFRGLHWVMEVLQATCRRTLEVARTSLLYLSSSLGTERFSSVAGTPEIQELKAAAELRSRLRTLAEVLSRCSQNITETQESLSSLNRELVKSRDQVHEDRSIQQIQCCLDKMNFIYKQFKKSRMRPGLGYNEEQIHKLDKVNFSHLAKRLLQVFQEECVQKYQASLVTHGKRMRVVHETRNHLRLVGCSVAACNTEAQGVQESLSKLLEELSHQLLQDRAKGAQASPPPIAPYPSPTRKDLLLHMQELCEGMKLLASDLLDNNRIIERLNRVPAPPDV
Method in brief: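 Eurofins radiometric kinase assay run at ATP equal to Km for each kinase. 9-point dose–response in duplicate gives the IC50.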

[2] = biological target: Casein kinase II subunit alpha (Homo sapiens, UniProt P68400); assay: Inhibition of full length recombinant human CSNK2A1 using RRRDDDSDDD as substrate incubated for 40 mins in presence of [gamma-33P-ATP] by radiometric scintillation assay
Chain of Casein kinase II subunit alpha (P68400 whole entry): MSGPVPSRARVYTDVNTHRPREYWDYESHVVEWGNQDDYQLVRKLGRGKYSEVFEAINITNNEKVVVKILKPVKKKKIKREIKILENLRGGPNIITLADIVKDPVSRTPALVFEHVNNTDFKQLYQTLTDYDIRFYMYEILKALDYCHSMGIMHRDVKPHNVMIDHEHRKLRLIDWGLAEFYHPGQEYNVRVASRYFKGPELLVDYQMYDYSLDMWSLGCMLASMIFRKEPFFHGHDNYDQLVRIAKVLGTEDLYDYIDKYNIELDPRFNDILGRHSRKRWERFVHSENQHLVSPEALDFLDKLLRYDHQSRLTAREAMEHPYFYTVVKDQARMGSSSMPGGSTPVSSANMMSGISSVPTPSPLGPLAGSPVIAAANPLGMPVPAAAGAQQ
Method in brief: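 Eurofins radiometric enzymatic assay with ATP at Km for each kinase. IC50 was derived from a 9-point dose–response curve run in duplicate.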

Structure (SMILES)	IC50 [1] [nM]	IC50 [2] [µM]
NS(=O)(=O)c1ccc(CNc2nc(Nc3cccc(CN4CCOCC4)c3)ncc2C2CC2)cc1	1310	
NS(=O)(=O)c1ccc(CNc2nc(Nc3cccc(CN4CCOCC4)c3)ncc2Br)cc1		> 10
